Source: PubChem (several laboratories)
Sampled rows, rich in hits. Any-hit rate of the full collection: about 2.6%.
rCAG binder – r(CAG) repeat RNA binding; TO-PRO-1 dye displacement fluorescence; inhibition, % at 3 µM; 1.3% of 370,000 active; AID 651821;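 active means inhibition above the plate cutoff, the mean of all test compounds on that plate plus 3 SD, cut at about 35% in these data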;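 further: 0% = DMSO alone and 100% = 100 µM mitoxantrone as full dye displacement; higher means more dye released from RNA so lower well fluorescence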
Rev-erbA mod – modulators of human Rev-erb alpha DNA binding | P20393 | Rev-erbα–FITC-DNA binding, fluorescence polarization, 90 min | activity, % at 10 µM | 0.79% of 370,000 active | AID 1259318;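 active means activity above about 14%, limit read from the data; passing the limit was not always enough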;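 further: 0% = DMSO wells with 35 nM protein and 100% = DMSO wells with 750 nM protein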
NR2E3 ag-1 – NR2E3 (human) agonism | AID 2300 | Q9Y5X4 | GST-NR2E3/biotin-RetCOR TR-FRET, 1536-well | 0.12% of 320,000 active | inhibition of corepressor binding, % at 4.78 µM;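 active means percent inhibition above the cutoff of mean plus 3 SD of all tested compounds, set per screening campaign, cut at about 20% in these data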;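 further: 0% = DMSO wells and 100% = biotin wells as full block of FRET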
Target sequence (Q9Y5X4 whole entry, looked up): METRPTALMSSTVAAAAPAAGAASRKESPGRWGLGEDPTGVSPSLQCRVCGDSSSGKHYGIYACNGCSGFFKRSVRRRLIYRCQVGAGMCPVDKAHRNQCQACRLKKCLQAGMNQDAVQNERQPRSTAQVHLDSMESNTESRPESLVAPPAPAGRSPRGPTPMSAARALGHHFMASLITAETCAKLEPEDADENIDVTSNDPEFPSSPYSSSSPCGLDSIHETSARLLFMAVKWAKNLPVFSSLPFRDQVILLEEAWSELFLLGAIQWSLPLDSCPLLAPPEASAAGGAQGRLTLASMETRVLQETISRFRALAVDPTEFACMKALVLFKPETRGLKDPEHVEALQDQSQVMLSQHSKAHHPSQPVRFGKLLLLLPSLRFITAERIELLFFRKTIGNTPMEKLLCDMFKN
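Test system – NR2E3–RetCOR corepressor complex · Quantity – NR2E3 fusion 1.35 nM · Buffer or medium – Tris pH 7.5 · Incubation – Compound–protein incubation for 5 h at 4 °C · Technique – TR-FRET, Eu(K)-anti-GST donor, streptavidin-D2 acceptor, ex 340, em 617/671 nm · Evaluation – percent inhibition of 671/617 nm emission ratio versus biotin and DMSO controls · Plate – 1536-well format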
NR2E3 ag-2 – agonists of human NR2E3 nuclear receptor. Q9Y5X4. inhibition of corepressor binding, % at 3.98 µM. CHO-S Gal4-NCOR/VP16-NR2E3 two-hybrid, luciferase. 0.35% of 360,000 active;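 active means inhibition above the mean of all tested compounds plus 3 SD, cut at about 70% in these data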;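 further: 0% = DMSO with NR2E3 transfected cells and 100% = cells lacking NR2E3 construct; higher means lower luciferase signal from less NR2E3 corepressor binding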
PG9 binder – small molecules binding HIV-1 gp120 antibody PG9; TR-FRET gp120-PG9 antibody binding; inhibition, % at 6.7 µM; 0.43% of 360,000 active; in the data active means inhibition above about 8.5%
Rev-erbA confirm – confirmation of modulators of human Rev-erb alpha DNA binding. shares compounds with Rev-erbA mod. Rev-erb alpha FITC-DNA binding, fluorescence polarization, 90 min. activation, % at 25 µM. 61% of 3,000 active;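 active means activation at or above a set limit, or at least 3 SD above the negative control mean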;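 further: 0% = 35 nM protein with DMSO and 100% = 750 nM protein high control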
RORg counter – affects RORgamma DNA binding in a Rev-erb alpha counter-screen; shares compounds with Rev-erbA mod; purified RORgamma protein-FITC-DNA binding, fluorescence polarization; IC50, µM; 8% of 910 active;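 active means Compounds whose fitted half-maximal concentration for disrupting protein-DNA binding is below 10 micromolar; the record names Rev-erb in its text, so the target is in doubt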
Active calls of the source: *.

`CCOC(=O)c1ccc2c(c1)sc(=NC(=O)c1ccco1)n2CCOC` gave rCAG binder -1, Rev-erbA mod 35*, NR2E3 ag-1 1, NR2E3 ag-2 -7, PG9 binder 8 and Rev-erbA confirm 25*.
For CCCCC/C=C/CCC(=O)N[C@H]1[C@H](Oc2c3cc4cc2Oc2ccc(cc2Cl)[C@@H](O[C@@H]2O[C@H](CO)[C@@H](O)[C@H](O)[C@H]2NC(C)=O)[C@@H]2NC(=O)[C@H](NC(=O)[C@@H]4NC(=O)[C@H]4NC(=O)C(Cc5ccc(c(Cl)c5)O3)NC(=O)[C@H](N)c3ccc(O)c(c3)Oc3cc(O)cc4c3)c3ccc(O)c(c3)-c3c(O[C@@H]4O[C@H](CO)[C@@H](O)[C@H](O)[C@@H]4O)cc(O)cc3[C@@H](C(=O)O)NC2=O)O[C@H](CO)[C@@H](O)[C@@H]1O the results were Rev-erbA mod -4.
Screening CCOC(=O)C1(Cc2ccccc2)CCN(Cc2cccc(C#N)c2)CC1 returned rCAG binder -3 and Rev-erbA mod -1.
For COc1cc(/C=C2\SC(N)=NC2=O)ccc1OCC(=O)Nc1ccccc1C the results were rCAG binder 18, Rev-erbA mod -4, NR2E3 ag-1 0, NR2E3 ag-2 -1 and PG9 binder 0.
`CCOC(=O)N1CCN(S(=O)(=O)c2ccc(C(=O)Nc3nc4ccccc4s3)cc2)CC1` gave rCAG binder -1, Rev-erbA mod 34*, NR2E3 ag-1 0, NR2E3 ag-2 -17, PG9 binder 7 and Rev-erbA confirm 21*.
Screening CC(C)CC(=O)Nc1nnc(-c2ccco2)s1 returned rCAG binder 1, Rev-erbA mod 9, NR2E3 ag-1 -3, NR2E3 ag-2 -32 and PG9 binder -3.
`O=C(CCCCCn1c(=S)[nH]c2ccc(N3CCOCC3)cc2c1=O)NCc1ccccc1Cl` gave rCAG binder 2, Rev-erbA mod -2, NR2E3 ag-1 -2, NR2E3 ag-2 6 and PG9 binder -1.
Screening COc1ccc(C(=O)N2C(=O)c3ccc(N)cc3C2=O)cc1 returned rCAG binder 0, Rev-erbA mod 23*, NR2E3 ag-1 -5, NR2E3 ag-2 0, PG9 binder 1 and Rev-erbA confirm 7.
For CCc1ccc(-c2cc(C(F)(F)F)n3nc(C(=O)Nc4c(C)nn(Cc5ccccc5Cl)c4C)cc3n2)s1 the results were rCAG binder 1, Rev-erbA mod 72*, NR2E3 ag-1 -1, NR2E3 ag-2 14, PG9 binder -4, Rev-erbA confirm 38* and RORg counter >40.
COc1cccc(C(c2c(O)nc(SC)n(C)c2=O)c2c(O)nc(SC)n(C)c2=O)c1 was read as rCAG binder 3, Rev-erbA mod -2, NR2E3 ag-1 1, NR2E3 ag-2 1 and PG9 binder 0.
Screening Cc1ccc(C2C(C(=O)c3ccco3)=C(O)C(=O)N2c2nnc(C)s2)cc1 (stereo not given) returned rCAG binder -4, Rev-erbA mod -2, NR2E3 ag-1 7, NR2E3 ag-2 -21 and PG9 binder 5.
`CC(=O)Nc1ccc2c(O)cc(S(=O)(=O)O)cc2c1` gave rCAG binder 2, Rev-erbA mod -8, NR2E3 ag-2 -9 and PG9 binder 0.
C/C(=N\N(Cc1ccccc1)c1ccccc1)c1ccncc1 was read as rCAG binder 1, Rev-erbA mod 43*, NR2E3 ag-1 -4, NR2E3 ag-2 -17, PG9 binder -3, Rev-erbA confirm 40* and RORg counter >40.
`Nn1c(-c2cccc(O)c2)nnc1-c1cccc(O)c1` gave rCAG binder 1, Rev-erbA mod 1, NR2E3 ag-2 -9 and PG9 binder 1.
`O=C(CSc1nc2ccsc2c(=O)n1Cc1ccccc1)NCc1ccco1` gave rCAG binder -1, Rev-erbA mod 17*, NR2E3 ag-1 0, NR2E3 ag-2 -15, PG9 binder 16* and Rev-erbA confirm 5.
For COC(=O)CSc1nc2cc(C)ccc2cc1C#N the results were rCAG binder -2, Rev-erbA mod 5, NR2E3 ag-1 0, NR2E3 ag-2 -197 and PG9 binder 0.
`COc1cc(NS(=O)(=O)c2ccc(N/C=C\C(=O)c3ccc(C)cc3)cc2)nc(OC)n1` gave rCAG binder 17, Rev-erbA mod 3, NR2E3 ag-1 2, NR2E3 ag-2 -80 and PG9 binder 0.
For CN1/C(=C/C(=S)NC(=O)C2(C)CC2(Cl)Cl)C(C)(C)c2ccccc21 (stereo not given) the results were rCAG binder -4, Rev-erbA mod 23*, NR2E3 ag-1 -3, NR2E3 ag-2 0, PG9 binder 0 and Rev-erbA confirm -2.
`COc1cc2ccccc2cc1C(=O)Nc1ccc(Cl)cn1` gave rCAG binder 5, Rev-erbA mod 31*, NR2E3 ag-1 2, NR2E3 ag-2 -42, PG9 binder 0 and Rev-erbA confirm 17.
`Cc1cc(C)c(C(=O)COC(=O)c2c(C)noc2C)cc1C` gave rCAG binder -3, Rev-erbA mod -5, NR2E3 ag-1 3, NR2E3 ag-2 15 and PG9 binder 0.
Screening Cc1ccc(-c2c(C)sc(=NC(=O)c3ccco3)n2C)cc1 returned rCAG binder -7, Rev-erbA mod 37*, NR2E3 ag-1 5, NR2E3 ag-2 -142, PG9 binder 1 and Rev-erbA confirm 16*.
`Nc1ccc2nc3c(=O)n(CCc4ccccc4)c(=O)[nH]c3nc2c1` gave rCAG binder -222, Rev-erbA mod 72*, NR2E3 ag-1 -5, NR2E3 ag-2 -10, PG9 binder -6, Rev-erbA confirm 64* and RORg counter inactive.
For O=C(CNC(=O)c1ccc(Cl)cc1)OCC(=O)c1ccccc1 the results were rCAG binder -4, Rev-erbA mod 2, NR2E3 ag-1 3, NR2E3 ag-2 12 and PG9 binder -1.
COC(=O)c1ccc(N2CCCCC2)c(NS(=O)(=O)c2ccc(C)cc2)c1 was read as rCAG binder 2, Rev-erbA mod 5, NR2E3 ag-1 -3, NR2E3 ag-2 -7 and PG9 binder 0.
CCCN(CCC)Cc1c(C(=O)N/N=C/c2ccc(C)o2)nnn1-c1nonc1N was read as rCAG binder 1, Rev-erbA mod 31*, NR2E3 ag-1 2, NR2E3 ag-2 -14, PG9 binder 2 and Rev-erbA confirm 8.
`CC(Sc1nc2ccccc2c(=O)n1C)C(=O)Nc1ccc2c(c1)OCCO2` (stereo not given) gave rCAG binder -1, Rev-erbA mod 27*, NR2E3 ag-1 2, NR2E3 ag-2 -5, PG9 binder 2 and Rev-erbA confirm 12*.
Screening C=CCn1c(SCC(=O)Nc2cc(C)on2)nc2sc(C)c(C)c2c1=O returned rCAG binder 1, Rev-erbA mod 54*, NR2E3 ag-1 -3, NR2E3 ag-2 1, PG9 binder -1, Rev-erbA confirm 53* and RORg counter >40.
